Activity data for 17 compounds are collected here from ChEMBL document CHEMBL1138424, “Solid phase-assisted synthesis and screening of a small library of N-(4-hydroxyphenyl)retinamide (4-HPR) analogs” (2007).

SMILES strings stand for the structures. Activity calls are given as the source filed them. No cut-off for these calls is given here.

The test system of the first experiment is MCF7. Briefly: Growth inhibition of human MCF7 cells at 10 uM after 48 hrs by fluorescein diacetate cell viability assay relative to 4-HPR. In kind it is functional. The method in brief:
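MCF-7 human breast cancer cells received a single dose at a final 10−5M, with vehicle at 0.2% ethanol. Live cells were counted 48 hrs later by fluorescein diacetate viability assay. Activity was scored on a +/++/+++ scale against 4-HPR.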
For the compound `CC1=C(/C=C/C(C)=C/C=C/C(C)=C/C(=O)Nc2ccccc2)C(C)(C)CCC1`, the Activity result is listed as “>=25%”.

Take `CC1=C(/C=C/C(C)=C/C=C/C(C)=C/C(=O)Nc2cc([N+](=O)[O-])ccc2O)C(C)(C)CCC1`: the Activity result is listed as “>=25%”.

Take `CC1=C(/C=C/C(C)=C/C=C/C(C)=C/C(=O)Nc2ccc(C)cc2O)C(C)(C)CCC1`: the Activity result was “>=50%”.

In the case of `CC1=C(/C=C/C(C)=C/C=C/C(C)=C/C(=O)Nc2cccc(CO)c2)C(C)(C)CCC1`, the Activity result is “>=25%”.

`COC(=O)c1ccc(NC(=O)/C=C(C)/C=C/C=C(C)/C=C/C2=C(C)CCCC2(C)C)c(O)c1`: the Activity result was “>=25%”.

For `CC1=C(/C=C/C(C)=C/C=C/C(C)=C/C(=O)Nc2ccc([N+](=O)[O-])cc2O)C(C)(C)CCC1`, the Activity entry is “>=100%”.

As for `CC1=C(/C=C/C(C)=C/C=C/C(C)=C/C(=O)Nc2ccc(Cl)cc2)C(C)(C)CCC1`, the Activity entry is given as “>=25%”.

On to `CC1=C(/C=C/C(C)=C/C=C/C(C)=C/C(=O)Nc2ccccc2C(=O)O)C(C)(C)CCC1`, for which the Activity result is “>=25%”.

In the case of `CC1=C(/C=C/C(C)=C/C=C/C(C)=C/C(=O)N(C)c2ccc(O)cc2)C(C)(C)CCC1`, the Activity result is recorded as “>=25%”.

As to `COC(=O)c1cc(NC(=O)/C=C(C)/C=C/C=C(C)/C=C/C2=C(C)CCCC2(C)C)ccc1O`, the Activity entry is “>=25%”.

In the case of `CC1=C(/C=C/C(C)=C/C=C/C(C)=C/C(=O)Nc2ccc(C)c(O)c2)C(C)(C)CCC1`, the Activity entry is “>=100%”.

In the case of `CC1=C(/C=C/C(C)=C/C=C/C(C)=C/C(=O)Nc2cc(Cl)ccc2O)C(C)(C)CCC1`, the Activity result is “>=50%”.

`CC1=C(/C=C/C(C)=C/C=C/C(C)=C/C(=O)Nc2ccc(N)cc2)C(C)(C)CCC1`: the Activity result was “>=50%”.

Take `CC1=C(/C=C/C(C)=C/C=C/C(C)=C/C(=O)Nc2ccc(O)cc2)C(C)(C)CCC1` [FENRETINIDE]: the Activity entry is listed as “>=100%”.

In the case of `CC1=C(/C=C/C(C)=C/C=C/C(C)=C/C(=O)Nc2ccc(O)c(Cl)c2)C(C)(C)CCC1`, the Activity result is recorded as “>=50%”.

For the compound `COc1ccc(NC(=O)/C=C(C)/C=C/C=C(C)/C=C/C2=C(C)CCCC2(C)C)cc1`, the Activity entry is recorded as “>=25%”.

`CC1=C(/C=C/C(C)=C/C=C/C(C)=C/C(=O)Nc2ccc(Cl)c(Cl)c2)C(C)(C)CCC1`: the Activity result is “>=25%”.

The next experiment concerns MCF7. Briefly: Induction of apoptosis in human MCF7 cells at 10 uM after 48 hrs by TUNEL assay relative to 4-HPR. In kind it is functional, cell-based. The method in brief: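 MCF-7 cells received a single dose at 10−5M, with vehicle as control. After 48 hr the % of TUNEL-labeled cells was scored. Values are means (+SEM) of three independent cell culture experiments, compared with standard 4-HPR.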
For the compound `COC(=O)c1ccc(NC(=O)/C=C(C)/C=C/C=C(C)/C=C/C2=C(C)CCCC2(C)C)c(O)c1`, the outcome was Active.

As to `CC1=C(/C=C/C(C)=C/C=C/C(C)=C/C(=O)Nc2ccc([N+](=O)[O-])cc2O)C(C)(C)CCC1`, the outcome was Active.

As for `CC1=C(/C=C/C(C)=C/C=C/C(C)=C/C(=O)Nc2ccc(C)c(O)c2)C(C)(C)CCC1`, the outcome was Active.
